# Results published in ChEMBL document CHEMBL1149457, “Effects of amino acid chirality and the chemical linker on the cell permeation characteristics of cyclic prodrugs of opioid peptides” (J Med Chem, 2006).
# Columns and labels:
# Assay type in all cases: ADME, cell-based
# Conditions in all cases: human
# Caco-2 [1] = assay: Ratio of permeability from basolateral to apical over apical to basolateral side of the Caco-2 cell membrane in presence of 10 uM GF 120918
# Procedure, shortened: (§1)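 Caco-2 monolayers (passages 30-39) were grown 21-28 days on polyester Transwell membranes, with batch integrity checked by [14C]-mannitol flux. Bidirectional transport (n = 3) was run at 37 °C with shaking, using peptide at 20 µM final in HBSS pH 7.4 with 0.4% DMSO and inhibitor in HBSS. Sampling continued up to 160 min, with LC-MS-MS quantitation. Papp BL-to-AP/AP-to-BL ratio.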
# Caco-2 [2] = assay: Ratio of permeability from basolateral to apical over apical to basolateral side of the Caco-2 cell membrane in presence of 20 uM cyclosporin A; procedure, shortened: as §1
# Caco-2 [3] = assay: Ratio of permeability from basolateral to apical over apical to basolateral side of the Caco-2 cell membrane in presence of 50 uM MK 571; procedure, shortened: as §1
# Caco-2 [4] = assay: Ratio of permeability from basolateral to apical over apical to basolateral side of the Caco-2 cell membrane in presence of 2 uM GF 120918; procedure, shortened: as §1
SMILES,Ratio (Caco-2 [1]),Ratio (Caco-2 [2]),Ratio (Caco-2 [3]),Ratio (Caco-2 [4])
CC(C)C[C@@H]1NC(=O)[C@H](Cc2ccccc2)NC(=O)CNC(=O)[C@H](C)NC(=O)[C@H](Cc2ccc(O)cc2)NC(=O)/C=C\c2ccccc2OCOC1=O,1.9,12,,
CC(C)C[C@H]1NC(=O)[C@H](Cc2ccccc2)NC(=O)CNC(=O)[C@H](C)NC(=O)[C@H](Cc2ccc(O)cc2)NC(=O)/C=C\c2ccccc2OCOC1=O,2.1,6.1,,5.4
CC(C)C[C@H]1NC(=O)[C@H](Cc2ccccc2)NC(=O)CNC(=O)[C@@H](C)NC(=O)[C@H](Cc2ccc(O)cc2)NC(=O)/C=C\c2ccccc2OCOC1=O,2.8,,4.9,13

# The remaining lines, values ahead:
Ratio (Caco-2 [1]),Ratio (Caco-2 [2]),Ratio (Caco-2 [3]),Ratio (Caco-2 [4]),SMILES
1,1.2,3.8,,CC(=O)N[C@@H](Cc1ccc(O)cc1)C(=O)N[C@@H](C)C(=O)NCC(=O)N[C@@H](Cc1ccccc1)C(=O)N[C@H](CC(C)C)C(N)=O
1.1,2.4,1.1,,CC(=O)N[C@@H](Cc1ccc(O)cc1)C(=O)N[C@H](C)C(=O)NCC(=O)N[C@@H](Cc1ccccc1)C(=O)N[C@@H](CC(C)C)C(N)=O
2.3,14,2.8,5,CC(C)C[C@@H]1NC(=O)[C@H](Cc2ccccc2)NC(=O)CNC(=O)[C@@H](C)NC(=O)[C@H](Cc2ccc(O)cc2)NC(=O)/C=C\c2ccccc2OCOC1=O
